# PLAP act: activators of human placental alkaline phosphatase; activation fold at 20 µM; P05187; 96,000 tested, 1.2% active; purified PLAP enzyme, luminescent substrate read-out; active compounds read high; AID 696; in the data active means activation fold above about 2
# HePTP inh: blocks human HePTP tyrosine phosphatase; recombinant HePTP phosphatase activity, OD absorbance; inhibition, % at 20 µM; 110,000 tested, 0.64% active; in the data active means inhibition above about 50%
# Target sequence (P35236 whole entry, looked up): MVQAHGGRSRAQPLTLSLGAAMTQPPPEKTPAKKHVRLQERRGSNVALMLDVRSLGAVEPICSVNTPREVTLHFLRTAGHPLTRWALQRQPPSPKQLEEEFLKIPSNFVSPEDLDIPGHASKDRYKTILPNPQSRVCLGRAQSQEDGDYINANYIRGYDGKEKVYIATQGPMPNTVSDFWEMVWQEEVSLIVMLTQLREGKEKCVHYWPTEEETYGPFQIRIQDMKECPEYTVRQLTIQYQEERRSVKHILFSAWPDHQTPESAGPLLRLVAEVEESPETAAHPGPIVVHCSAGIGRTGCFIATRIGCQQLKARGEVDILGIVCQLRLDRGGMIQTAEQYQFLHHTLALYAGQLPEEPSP
# Ecoli WT expand: E. coli BW25113 growth inhibition, expanded screen. OD600 absorbance. growth inhibition, % at 100 µM. 98,000 tested, 0.15% active;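 active means growth inhibition above about 50% at one test dose, limit read from the data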;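 further: growth measured after 20 h incubation at 37 °C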
# PostGolgi yeast: growth inhibition of a yeast mutant, post-Golgi transport screen. post-Golgi transport phenotypic cell assay. inhibition, % at 10 µM. 98,000 tested, 0.9% active;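 further: yeast cells grown in 1536-well plates; yeast grown about 18 h at 30C before absorbance read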
# Ecoli tolC: blocks growth of E. coli BW25113 tolC mutant; OD615; growth inhibition, % at 10 µM (by protocol); 65,000 tested, 2.2% active;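 active means growth inhibition at or above a cutoff equal to the mean over every tested compound plus 3 SD, cut at about 60% in these data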;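 further: growth measured after 20 h incubation at 37 °C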
#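 Signal: optical density read at 615 nm; Assay system: E. coli ΔtolC::kan strain BW25113; Times: 20 h incubation with compound, 37 °C; Dosing: 10 µM final, single dose.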
# PostGolgi ctrl: inhibits growth of the yeast control strain; inhibition, % at 10 µM; AID 738; efflux-deficient yeast background strain, growth absorbance A615, 16 h; 98,000 tested, 5% active
# Numbers stand for hits; - = inactive; . = no result given. Only some compounds are listed: those with a hit (about 5.4% of all), similar ones and a draw of the others. Unless noted, no stated cut-off is given here; in the data, active means inhibition above about 30%; inactive means the rest.
SMILES,PLAP act,HePTP inh,Ecoli WT expand,PostGolgi yeast,Ecoli tolC,PostGolgi ctrl
CCOc1ccc2nc(SCC(=O)Nc3ccc(CC)cc3)sc2c1,.,-,.,.,.,.
O=S(=O)(c1ccc(Br)cc1)N1CCCC1c1nc2ccccc2s1 (stereo not given),.,.,-,-,.,40.0
COc1cccc(-n2c(O)c(/C=C3\C=c4ccccc4=N3)c(=O)[nH]c2=O)c1,.,-,.,.,.,.
CCOc1ccc2[nH]c(=O)c(C(c3nnnn3CC3CCCO3)N3CCc4ccccc4C3)cc2c1 (stereo not given),-,-,-,-,-,-
COc1ccc(C2/C(=C(/O)c3ccccc3)C(=O)C(=O)N2CC2CCCO2)cc1 (stereo not given),.,-,.,.,.,.
N#Cc1ccc(CSc2nnc(-c3ccccn3)n2-c2ccccc2)cc1,-,-,-,-,-,-
Cc1cc(=O)[nH]c(-n2[nH]c(C)cc2=O)n1,2.2,.,-,-,.,-
Cn1c(CNc2ccccc2O)nc2ccccc21,2.4,-,-,-,-,-
CCOC(=O)Nc1sc2nc(C)cc(C)c2c1-n1cccc1,-,.,-,-,.,41
Cc1ccc(-c2nnc(CSc3nnc(COc4ccccc4)n3-c3ccccc3)o2)cc1,-,-,-,-,-,-
COc1ccc(C(=O)/C=C/c2cn(CN3CCN(C)CC3)c3ccccc23)cc1,-,.,-,-,.,33
O=C1NC2=Nc3ccccc3NC(c3ccccc3)=C2C(c2ccc(OC(F)F)cc2)N1 (stereo not given),.,-,.,.,.,.
CCC(C)C(NCc1cccc(C)c1)C(=O)O (stereo not given),.,-,.,.,-,.
CC(C)c1nc(SCC(=O)Nc2cccc(S(N)(=O)=O)c2)n[nH]1,-,.,-,-,.,-
COc1cccc(C2C(C#N)=C(N)SC(N)=C2C#N)c1,.,-,.,.,.,.
Cc1ccc(NC(=O)C2CCCN(S(=O)(=O)c3cnc[nH]3)C2)c(Br)c1 (stereo not given),-,-,-,-,-,-
COc1ccc(C(=O)N=Nc2c(O)n(CN(C)C)c3ccc(Br)cc23)cc1,.,87,.,.,.,.
COc1ccccc1NC(=O)N1CCCc2ccccc21,.,-,.,.,.,.
CC(=O)Nc1ccc(NS(=O)(=O)c2ccc(F)cc2)cc1,.,-,.,.,.,.
Cc1cc([N+](=O)[O-])ccc1NC(=S)NC(=O)C(c1ccccc1)c1ccccc1,-,.,-,-,.,46
CCCCOc1ccccc1Cn1c(=O)oc2ccc(C)cc21,-,.,-,-,69.9,-
O=C(c1ccc(Cl)c(Cl)c1)N1CCN(c2ccc([N+](=O)[O-])cc2Cl)CC1,.,-,.,.,.,.
Cc1cc(C(=O)NNC(=S)NCC(C)C)no1,-,.,-,-,.,-
COC(=O)Nc1ccc(S(=O)(=O)Nc2ccc(O)cc2)cc1,.,.,-,-,.,-
COc1cccc(-c2cc(C(=O)N3CCc4ccccc4C3)no2)c1,-,-,-,-,90,-
SMILES,PLAP act,HePTP inh,Ecoli WT expand,PostGolgi yeast,Ecoli tolC,PostGolgi ctrl
COc1ccc(NC(C)C(=O)Nc2ccc(C(C)(C)C)cc2)cc1Cl (stereo not given),-,.,-,-,.,33.9
CC(C)(C)C(=O)Cn1c(=N)n(Cc2ccccc2)c2ccccc21,.,-,-,-,100,48
CCc1nnc(NC(=O)c2ccc(COc3ccc(C)cc3)o2)s1,-,-,-,-,-,-
C/C(CC(=O)Nc1cccc2c1CCCC2)=N\NC(=O)C(=O)NC1CCCCC1,.,-,.,.,.,.
CCCCn1c(SCC(N)=O)nc2ccc(N3CCOCC3)cc2c1=O,-,.,-,-,.,34.5
CN(C)/C=C/C=C/C=C1\CCC/C(=C\C=C\N(C)C)C1=O,.,-,.,.,.,.
O=C(Nc1ccccc1-c1ccccc1)c1ccc(N2C(=O)c3ccc([N+](=O)[O-])cc3C2=O)cc1,.,-,.,.,.,.
COc1ccc(NC(C)C(=O)Nc2ccc(C#N)cc2)cc1Cl (stereo not given),-,.,-,-,.,-
C(=C\c1ccccc1)/C1=Nc2ccccc2NC(c2ccccc2)C1 (stereo not given),.,-,.,.,.,.
CCOc1ccc(C(O)C(CN2CCOCC2)c2ccccc2)cc1 (stereo not given),-,.,-,-,.,37.3
O=C1OC(c2ccccc2)=C/C1=C/c1ccc(Br)cc1,.,-,.,.,.,.
Cc1ccc(C)n1-c1ccc(Cl)c(C(=O)O)c1,.,104,.,.,.,.
CCc1cccc(C)c1NC(=O)CSc1nc2ccccc2[nH]1,.,-,.,.,.,.
COc1ccc(CNc2nc(-c3cccnc3)nn2C(=O)c2ccco2)cc1,-,-,-,-,-,-
O=C(Nc1ccc(Cl)cc1)N1CCC(c2nc(-c3ccc(F)cc3)no2)CC1,-,-,-,-,72,-
Cc1ccccc1CS(=O)(=O)c1nnc([C@H](Cc2ccccc2)NC(=O)OC(C)(C)C)o1,-,.,-,37,.,51
Cc1ccc(NS(=O)(=O)c2cc(C(=O)NCCSc3ccc(C)cc3)ccc2C)cc1,-,.,-,-,.,36
